Source: ChEMBL document CHEMBL3227917, “Structure-activity relationships of dimeric Catharanthus alkaloids. 2. Experimental antitumor activities of N-substituted deacetylvinblastine amide (vindesine) sulfates” (J Med Chem, 1979)

Key:
Mus musculus [1] = assay: Toxicity in C57BL/6 mouse allografted with mouse B16 cells assessed as animal death at 0.60 mg/kg, ip administered on days 1,5 and 9; assay type: organism-based; set-up: dose 0.6 mg/kg, route intraperitoneal; conditions: in vivo, 0.6 mg/kg
Procedure, shortened: (§1)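 B16 melanoma cells (10⁶ inoculum) implanted ip in C57BL/6 mice; groups of 10. Sulfate salts unless noted, given ip on days 1, 5 and 9. Single test. Survival prolongation is expressed as percent versus controls, with survivors counted on day 60. Toxic means deaths of ≥5 of 10 animals before the first control death.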

Mus musculus [2] = assay: Toxicity in C57BL/6 mouse allografted with mouse B16 cells assessed as animal death at 1.20 mg/kg, ip administered on days 1,5 and 9; assay type: organism-based; set-up: dose 1.2 mg/kg, route intraperitoneal; conditions: in vivo, 1.2 mg/kg; procedure, shortened: as §1
Mus musculus [3] = assay: Toxicity in C57BL/6 mouse allografted with mouse B16 cells assessed as animal death at 0.90 mg/kg, ip administered on days 1,5 and 9; assay type: organism-based; set-up: dose 0.9 mg/kg, route intraperitoneal; conditions: in vivo, 0.9 mg/kg; procedure, shortened: as §1
[4] = Antitumor activity against mouse Gardner lymphosarcoma allografted in C3H mouse assessed as tumor growth inhibition at 0.20 mg/kg, ip administered daily for 8 to 10 days; assay type: functional; conditions: route intraperitoneal, read-out: TGI
Procedure, shortened: (§2)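 Gardner lymphosarcoma in C3H mice; sulfate salts unless noted, given ip daily for 8–10 days, treatment starting 8 days after tumor implantation. Tumor growth inhibition scored as –, 0–25%; +, 26–50%; ++, 51–75%; +++, 76–100%; T, lethal to ≥5 of 10 animals per group. Average of one or more tests.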

[5] = Antitumor activity against mouse Gardner lymphosarcoma allografted in C3H mouse assessed as tumor growth inhibition at 0.10 mg/kg, ip administered daily for 8 to 10 days; assay type: functional; conditions: route intraperitoneal, read-out: TGI; procedure, shortened: as §2
B16 = assay: Antitumor activity against mouse B16 cells allografted in C57BL/6 mouse assessed as prolongation of host survival at 0.30 mg/kg, ip administered on days 1,5 and 9; assay type: functional; conditions: route intraperitoneal; procedure, shortened: as §1
Mus musculus [6] = assay: Toxicity in C3H mouse allografted with mouse Gardner lymphosarcoma assessed as lethality at 0.30 mg/kg, ip administered daily for 8 to 10 days; assay type: organism-based; set-up: dose 0.3 mg/kg, route intraperitoneal; conditions: in vivo, 0.3 mg/kg
Procedure, shortened: (§3)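 Tumor-bearing mice given sulfate salts ip daily for 8–10 days; values are the average of one or more tests. Toxic means lethal to ≥5 of 10 animals per group.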

Mus musculus [7] = assay: Toxicity in C3H mouse allografted with mouse Gardner lymphosarcoma assessed as lethality at 0.40 mg/kg, ip administered daily for 8 to 10 days; assay type: organism-based; set-up: dose 0.4 mg/kg, route intraperitoneal; conditions: in vivo, 0.4 mg/kg; procedure, shortened: as §3
P388/VCR [8] = assay: Antitumor activity against mouse P388/VCR cells allografted in CD2F1 mouse assessed as increase in host lifespan at 0.648 mg/kg, ip administered on days 1, 5 and 9; assay type: functional; conditions: route intraperitoneal
Procedure, shortened: (§4)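 Groups of eight male CD2F1 mice bearing P388 leukemia, run at NCI. Sulfate salts given ip on days 1, 5 and 9. Read-out is percent increase in lifespan.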

Mus musculus [9] = assay: Toxicity in CD2F1 mouse allografted with mouse P388/VCR cells at 3.00 mg/kg, ip administered on days 1, 5 and 9; assay type: organism-based; set-up: dose 3 mg/kg, route intraperitoneal; conditions: in vivo
[10] = Toxicity in iv dosed mouse assessed as lethality; assay type: organism-based; conditions: in vivo
CHO [11] = assay: Mitotic arrest in CHO cells assessed as increase in cell accumulation at 0.2 ug/ml; assay type: functional, Cricetulus griseus
Procedure, shortened: (§5)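 Chinese hamster ovary cells in tissue culture, scored for mitotic arrest as increase in cells in mitotic arrest over control: +++, 40–50%; ++, 15–40%; +, 10–15%; ±, 7–10%; –, 3–7%. Cytotoxicity noted separately.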

[12] = Antitumor activity against mouse P1534 cells allografted in DBA2 mouse assessed as tumor growth inhibition at 0.25 mg/kg, ip administered daily for 8 to 10 days; assay type: functional; conditions: route intraperitoneal, read-out: TGI
Procedure, shortened: (§6)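 P1534(J) leukemia implanted sc in DBA2 mice; sulfate salts dosed ip daily for 8–10 days. Growth inhibition scored –, 0–25%; +, 26–50%; ++, 51–75%; +++, 76–100%; T, lethal to ≥5 of 10 animals per group. Average of one or more tests.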

[13] = Antitumor activity against mouse P1534 cells allografted in DBA2 mouse assessed as tumor growth inhibition at 0.20 mg/kg, ip administered daily for 8 to 10 days; assay type: functional; conditions: route intraperitoneal, read-out: TGI; procedure, shortened: as §6
P388/S [14] = assay: Antitumor activity against mouse P388/S cells allografted in CD2F1 mouse assessed as increase in host lifespan at 1.80 mg/kg, ip administered on days 1, 5 and 9; assay type: functional; conditions: dose 1.8 mg/kg; route intraperitoneal
Procedure, shortened: (§7)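 Groups of eight male CD2F1 mice, tested at the NCI. Compounds were given as sulfate salts, dosed in mg/kg ip on days 1, 5 and 9. Activity was read as percent increase in lifespan against the leukemia line.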

P388/VCR [15] = assay: Antitumor activity against mouse P388/VCR cells allografted in B6D2F1 mouse assessed as increase in host lifespan at 1.20 mg/kg, ip administered on days 1, 5 and 9; assay type: functional; conditions: dose 1.2 mg/kg; route intraperitoneal
Procedure, shortened: (§8)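 P388/VCR leukemia in groups of 10 B6D2F1 mice, run at Lilly using the cell strain received from NCI. Sulfate salts given ip on days 1, 5 and 9. Read-out is percent increase in lifespan.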

[16] = Antitumor activity against mouse P1534 cells allografted in DBA2 mouse assessed as tumor growth inhibition at 0.40 mg/kg, ip administered daily for 8 to 10 days; assay type: functional; conditions: route intraperitoneal, read-out: TGI; procedure, shortened: as §6
P388/VCR [17] = assay: Antitumor activity against mouse P388/VCR cells allografted in CD2F1 mouse assessed as increase in host lifespan at 1.08 mg/kg, ip administered on days 1, 5 and 9; assay type: functional; conditions: route intraperitoneal; procedure, shortened: as §4
CHO [18] = assay: Mitotic arrest in CHO cells assessed as increase in cell accumulation at 0.002 ug/ml; assay type: functional, Cricetulus griseus; procedure, shortened: as §5
P388/VCR [19] = assay: Antitumor activity against mouse P388/VCR cells allografted in B6D2F1 mouse assessed as increase in host lifespan at 0.60 mg/kg, ip administered on days 1, 5 and 9; assay type: functional; conditions: dose 0.6 mg/kg; route intraperitoneal; procedure, shortened: as §8
[20] = Antitumor activity against mouse P1534 cells allografted in DBA2 mouse assessed as tumor growth inhibition at 0.30 mg/kg, ip administered daily for 8 to 10 days; assay type: functional; conditions: route intraperitoneal, read-out: TGI; procedure, shortened: as §6
Mus musculus [21] = assay: Toxicity in CD2F1 mouse allografted with mouse P388/S cells at 3.00 mg/kg, ip administered on days 1, 5 and 9; assay type: organism-based; set-up: dose 3 mg/kg, route intraperitoneal; conditions: in vivo
P388/VCR [22] = assay: Antitumor activity against mouse P388/VCR cells allografted in CD2F1 mouse assessed as increase in host lifespan at 1.80 mg/kg, ip administered on days 1, 5 and 9; assay type: functional; conditions: dose 1.8 mg/kg; route intraperitoneal; procedure, shortened: as §7
P388/S [23] = assay: Antitumor activity against mouse P388/S cells allografted in CD2F1 mouse assessed as increase in host lifespan at 1.08 mg/kg, ip administered on days 1, 5 and 9; assay type: functional; conditions: route intraperitoneal; procedure, shortened: as §4
P388/S [24] = assay: Antitumor activity against mouse P388/S cells allografted in CD2F1 mouse assessed as increase in host lifespan at 0.648 mg/kg, ip administered on days 1, 5 and 9; assay type: functional; conditions: route intraperitoneal; procedure, shortened: as §4
CHO [25] = assay: Mitotic arrest in CHO cells assessed as increase in cell accumulation at 0.02 ug/ml; assay type: functional, Cricetulus griseus; procedure, shortened: as §5
P388/VCR [26] = assay: Antitumor activity against mouse P388/VCR cells allografted in B6D2F1 mouse assessed as increase in host lifespan at 0.90 mg/kg, ip administered on days 1, 5 and 9; assay type: functional; conditions: dose 0.9 mg/kg; route intraperitoneal; procedure, shortened: as §8

In the case of CC[C@]1(O)C[C@H]2CN(CCc3c([nH]c4ccccc34)[C@@](C(=O)OC)(c3cc4c(cc3OC)N(C)[C@H]3[C@@](O)(C(=O)NCCOC)[C@H](O)[C@]5(CC)C=CCN6CC[C@]43[C@@H]65)C2)C1.O=S(=O)(O)O, the Activity (Mus musculus [1]) is reported as “Toxic”, the Activity (Mus musculus [2]) is reported as “Toxic” and the Activity (Mus musculus [3]) is reported as “Toxic”. The inhibition in vivo at 0.2 mg/kg [4] was 0% and the inhibition in vivo at 0.1 mg/kg [5] was 0%.
With CC[C@]1(O)C[C@H]2CN(CCc3c([nH]c4ccccc34)[C@@](C(=O)OC)(c3cc4c(cc3OC)N(C)[C@H]3[C@@](O)(C(=O)NC5CCSC5=O)[C@H](O)[C@]5(CC)C=CCN6CC[C@]43[C@@H]65)C2)C1.O=S(=O)(O)O (stereo partly specified) the Activity (Mus musculus [1]) was “Toxic”, the survival at 0.3 mg/kg (B16) was 94% and the Activity (Mus musculus [6]) was “Toxic”. The Activity (Mus musculus [7]) was “Toxic”, the Activity (Mus musculus [3]) was “Toxic” and the inhibition in vivo at 0.2 mg/kg [4] was 0%. The inhibition in vivo at 0.1 mg/kg [5] was 0%.
With CC[C@]1(O)C[C@@H]2CN(CCc3c([nH]c4ccccc34)[C@@](C(=O)OC)(c3cc4c(cc3OC)N(C)[C@H]3[C@@](O)(C(=O)OC)[C@H](OC(C)=O)[C@]5(CC)C=CCN6CC[C@]43[C@@H]65)C2)C1.O=S(=O)(O)O [VINBLASTINE SULFATE] the Activity (P388/VCR [8]) was 17%, the Activity (Mus musculus [9]) was “Toxic” and the LD50 [10] was 10 mg/kg. For the same compound, the Activity (CHO [11]) was 40%, the inhibition in vivo at 0.25 mg/kg [12] was 0% and the inhibition in vivo at 0.2 mg/kg [13] was 0%. For the same compound, the Activity (P388/S [14]) was 92%, the Activity (P388/VCR [15]) was 10% and the inhibition in vivo at 0.4 mg/kg [16] was 51%. The Activity (P388/VCR [17]) was 12%, the Activity (CHO [18]) was 3% and the Activity (P388/VCR [19]) was 9%. The inhibition in vivo at 0.3 mg/kg [20] was 0%, the Activity (Mus musculus [21]) was “Toxic” and the Activity (P388/VCR [22]) was 17%. The Activity (P388/S [23]) was 96%, the Activity (P388/S [24]) was 75% and the Activity (CHO [25]) was 15%. It also gave an Activity (P388/VCR [26]) of 9%.
